From PubChem BioAssay
BasE inh: BasE siderophore biosynthesis inhibition | purified BasE, fluorescence polarization binding displacement | inhibition, % (test concentration not listed) | hit rate 0.1% among 84,000 | AID 485350; in the data active = inhibition above about 25%, passing the limit was not always enough;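 note: 0% = negative plate control signal and 100% = positive plate control signal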
KSHV LANA nucl: LANA-nucleosome interaction inhibition; FITC-LANA1-23 / chicken nucleosome fluorescence polarization; stronger effect = lower value; z-score (test concentration not listed); hit rate 0.3% among 51,000; AID 720717;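 active = both repeat wells score below -2 in polarization z-score versus plate sample wells, excluding overly bright wells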
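System – purified chicken nucleosomes with FITC-labelled LANA N-terminal peptide (1-23) · Amount – 240 nM purified chicken nucleosomes (480 nM peptide binding sites), final · Also added – 50 nM FITC-LANA1-23 probe · Medium – TEN-BT buffer, pH 7.5 · Incubation – compound with peptide–nucleosome mix 10–45 min at room temperature · Detection – fluorescence polarization, ex 480 nm, em 535 nm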
The depositor's hits bear a star; ! = not active in a repeat. Compounds with a hit are over-represented: about 0.3% of the library has one in this group of screens.

For O=C(N/N=C1/CCS(=O)(=O)c2ccc(F)cc21)c1ccccn1 the results were BasE inh -1.
For Oc1cc(O)cc(/C=C/c2ccc(O)c(O)c2)c1 the results were BasE inh 86* and KSHV LANA nucl -0.39.
CCC(=O)Nn1cnc2c(cnn2-c2ccccc2)c1=O was read as BasE inh 0 and KSHV LANA nucl -2.2*.
For CC(C)(C)c1cc(SCCC#N)cc(C(C)(C)C)c1O the results were BasE inh 0 and KSHV LANA nucl 0.39.
`Oc1ccc(/C=N/NC(=S)Nc2ccc(Cl)cc2Cl)c(O)c1O` gave BasE inh 34*.
Screening COc1cc(/C=C/C(=O)OCC(=O)Nc2cccc(F)c2)ccc1O returned BasE inh 1.
For Cc1ccc2c(c1)c1c(n2CCN(Cc2ccccc2)Cc2ccccc2)C(=O)CCC1 the results were BasE inh 2.
CN(C(=O)Nc1cn(C)c2ccccc12)C1CCCCC1 was read as BasE inh 2 and KSHV LANA nucl -0.59.
For CCN1C(=O)/C(=C/c2ccc3c(c2)OCO3)OC1=S the results were BasE inh -1 and KSHV LANA nucl 0.84.
CN(C)/C=C1/C=C(c2ccccc2)N(C)C1=S was read as BasE inh 4.
CC(C)N1CC=C2C(C1)C(c1ccccc1Cl)C(C#N)=C(N)C2(C#N)C#N (stereo not given) was read as BasE inh 26* and KSHV LANA nucl -2.3*.
`O=C(Cc1ccccc1)Nn1cnc2c(cnn2-c2ccccc2)c1=O` gave BasE inh -1 and KSHV LANA nucl -0.8.
CC[C@@]1(O)C(=O)OCc2c1cc1n(c2=O)Cc2cc3c(CN(C)C)c(O)ccc3nc2-1 was read as BasE inh 15 and KSHV LANA nucl -9*!.
c1ccc(N2CCN(C3CCc4ccccc4C3)CC2)cc1 (stereo not given) was read as BasE inh 2 and KSHV LANA nucl -1.5.
CN(C)c1ccc2c(c1)S(=O)(=O)c1cc(N(C)C)ccc1C2=O was read as BasE inh 33 and KSHV LANA nucl -4*.
FC(F)(F)c1cccc(Nc2nc3ccccc3[nH]2)c1 was read as BasE inh 4 and KSHV LANA nucl 0.91.
`O=C1/C(=C/c2ccccc2)Oc2c1ccc(O)c2CN1CCCC1` gave BasE inh 1 and KSHV LANA nucl 2.2.
For Cc1cc(-c2ccc(S(=O)(=O)NC(C)(C)C)s2)n[nH]1 the results were BasE inh -6 and KSHV LANA nucl 0.39.
For O=C(Oc1cccc2cccnc12)c1ccccc1 the results were BasE inh 2 and KSHV LANA nucl -0.04.
CCCNC(=O)c1nn(C)c2c1CCc1sccc1-2 was read as BasE inh 1 and KSHV LANA nucl 0.67.
For COc1ccc(OCCn2cnc3ccccc32)cc1 the results were BasE inh 26* and KSHV LANA nucl -0.2.
Screening Cc1cc(NCCNc2ccccc2)c2ccc3ccccc3c2n1 returned BasE inh -13.
N#C/C(=C/c1ccc(O)c(O)c1)C(=O)OC/C=C/c1ccccc1 was read as BasE inh 0 and KSHV LANA nucl 1.3.
For COC(=O)c1cc(-c2cocc2C=C(C#N)C#N)ccc1Cl the results were BasE inh 7 and KSHV LANA nucl -4.7*.
For COc1ccc(N/C(C)=C/C(=O)c2ccccc2)cc1 the results were BasE inh 0 and KSHV LANA nucl -0.32.
Screening CC1CCN(CC(=O)Nc2ccc3ccccc3c2)CC1 returned BasE inh -1 and KSHV LANA nucl -0.84.
For CCN(C(C)=O)c1nc(COC(=O)c2ccc3c(c2)OCCO3)cs1 the results were BasE inh 2.
`CC(=O)Nc1ccc(S(=O)(=O)NCc2cccn2Cc2ccc(F)cc2)cc1` gave BasE inh -3 and KSHV LANA nucl -0.63.
For CN(CC1COc2ccccc2O1)C(=O)C1(c2ccccc2)CC1 (stereo not given) the results were BasE inh 3.
`COc1ccccc1-n1cnc2cc(NCc3ccncc3)ccc21` gave BasE inh 32* and KSHV LANA nucl 0.49.
`CCOc1ccc(NC(=O)C2CC(=O)NC(N3CCCCC3)=N2)cc1` (stereo not given) gave BasE inh 0 and KSHV LANA nucl 0.58.
For COc1ccc(C2C(C(N)=O)C(=O)NC(O)(c3ccccc3)C2C#N)cc1 (stereo not given) the results were BasE inh 2 and KSHV LANA nucl -2.3*.
Screening OC(c1ccccc1)c1ccc(Br)cc1 (stereo not given) returned BasE inh 2 and KSHV LANA nucl 1.
`O=C(CC(SCc1ccco1)c1ccc(O)cc1)c1ccco1` (stereo not given) gave BasE inh 3.
CCCCNC(=O)c1ccc2c(c1)NC(=O)C(C)N2 (stereo not given) was read as BasE inh -6 and KSHV LANA nucl -3.2*.
Screening CCN(CC)c1ccc(/C=N/N(CCC#N)C2=NS(=O)(=O)c3ccccc32)cc1 returned BasE inh 11 and KSHV LANA nucl -8.4*.
For CCNc1cc(NCC)c2noc3c2c1C(=O)c1ccccc1-3 the results were BasE inh 3 and KSHV LANA nucl -0.064.
COC(=O)CC1SC(=O)NC1=S (stereo not given) was read as BasE inh 32 and KSHV LANA nucl -5.2*.
Screening CN1c2ccccc2C(=O)/C(=N\Nc2ccccc2Cl)S1(=O)=O returned BasE inh -1 and KSHV LANA nucl -2.4*.
For Cc1cc(NCCN(C)C)c2ccccc2n1 the results were BasE inh 3 and KSHV LANA nucl -2.2*.
For COC(=O)COc1ccc(NC(=O)c2ccccc2C)cc1 the results were BasE inh -1 and KSHV LANA nucl -0.61.
For CCCCn1c(=O)[nH]c2nc3cc(N=Cc4c(O)n(C)c(=O)n(C)c4=O)ccc3nc2c1=O the results were BasE inh 3 and KSHV LANA nucl -0.49.
Screening O=C(N/N=C1\CCS(=O)(=O)c2ccc(F)cc21)c1ccc(O)cc1 returned BasE inh 55*.
For O=C(CSC1=NNC(c2ccccn2)S1)Nc1cccc(Cl)c1 (stereo not given) the results were BasE inh 2 and KSHV LANA nucl -2.1*.
Screening CN(CCC#N)C(=O)C1CCN(S(=O)(=O)c2cccs2)CC1 returned BasE inh 2.
`O=C(CCN1C(=O)/C(=C\c2ccco2)SC1=S)NN1CCOCC1` gave BasE inh -1 and KSHV LANA nucl 2.3.
Screening C=CCN(C)C1CC(=O)N(c2ccc(C)c(Cl)c2)C1=O (stereo not given) returned BasE inh 1 and KSHV LANA nucl -0.59.
For Cn1nccc1C(N)c1ccccc1 (stereo not given) the results were BasE inh 26* and KSHV LANA nucl -0.53.
CCN(CC)CCCC(C)Nc1c2ccc(Cl)cc2nc2ccc(OC)cc12 (stereo not given) was read as BasE inh 51 and KSHV LANA nucl -2.3*!.
`C=CCn1c(=O)[nH]c2nc3cc(NC(=O)CC)ccc3nc2c1=O` gave BasE inh 19 and KSHV LANA nucl -1.5.
For O=C1N/C(=N/N=C\c2[nH]ncc2Br)SC1c1ccccc1 (stereo not given) the results were BasE inh 27* and KSHV LANA nucl 0.82.
O=C1c2ccccc2C(=O)N1/N=C/c1cn(-c2ccccc2)nc1-c1cc2ccccc2o1 was read as BasE inh 1.
For CC(C)(C)N/N=C/c1ccc(O)c(O)c1O the results were BasE inh 5.
`Cc1ccc2[nH]c(C)c(CN3CC(C)OC(C)C3)c(=O)c2c1` (stereo not given) gave BasE inh 1 and KSHV LANA nucl 0.15.
Cc1nc(SCC(=O)NC2CCCC2)[nH]c(=O)c1Cc1ccccc1 was read as BasE inh 1 and KSHV LANA nucl 1.3.
Screening CCC1(CC)C(C)=[N+](C)c2ccccc21 returned BasE inh -1.
`Nc1ccc2c(c1)CCC2=O` gave BasE inh 2 and KSHV LANA nucl 0.82.
For CCCNC1=CC(=O)C(NCCC)=CC1=O the results were BasE inh 1 and KSHV LANA nucl 0.29.
